S1P3 antag – S1P3 (human) receptor antagonism; Q99500; CHO S1P3 NFAT-BLA reporter, FRET fluorescence, antagonist mode; inhibition, % at 4.98 µM; actives 0.27% (n = 170,000);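 active = inhibition above the plate cutoff, the mean inhibition of test wells on that plate plus 3 SD, cut at about 28% in these data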;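 note: cells challenged with S1P at its EC80 of 0.8 µM; blue over green emission ratio from cleaved BLA substrate after 4 h stimulation; 0% = S1P-stimulated wells and 100% = unstimulated DMSO-only wells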
S1P4 agonist – agonists of human S1P4 receptor; O95977; S1P4-expressing cell line, agonist reporter assay; activation, % at 4.98 µM; actives 0.35% (n = 220,000); AID 1509; in the data active = activation above about 11%;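 note: 0% = DMSO vehicle and 100% = reference agonist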
S1P4 antagonist – human S1P4 receptor antagonism. S1P4-expressing cells, antagonist mode, reporter read-out. inhibition, % at 4.98 µM. actives 0.26% (n = 220,000); in the data active = inhibition above about 29%;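 note: 0% = wells stimulated with agonist and 100% = vehicle wells without agonist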
Calb biofilm kill – mixture kills Candida albicans biofilm cells | C. albicans biofilm persisters + clotrimazole, fluorescence viability; primary screen in compound mixtures of four per well | inhibition, % at 7.6 µM | actives 0.02% (n = 120,000) | AID 1242;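 active = inhibition above 30.3% in the primary screen of four-compound pools, then above 30% when the compound was retested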;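 note: compounds exposed to preformed 24 h biofilms for 48 h; 0% = untreated biofilm control and 100% = clotrimazole plus chlorhexidine kill blank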
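Test system: C. albicans CAF4-2 wild-type biofilms; buffer or medium: RPMI/MOPS medium, pH 7.0; schedule: 24 h biofilm formation, then 48 h compound exposure, 37 °C; detection: Alamar Blue fluorescence; measure: percent inhibition of biofilm viability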
MDM2 E3 inh – inhibitors of human Mdm2 E3 ubiquitin ligase. Q00987. cell-based MDM2 ubiquitination luciferase reporter, 2 h; 0 = plate control, 100 = twice control, blank-subtracted. signal enhancement, % at 5 µM. actives 0.11% (n = 210,000). AID 1230;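 active = signal enhancement of 30% or more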;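 note: luminescence tracks abundance of the self-degrading MDM2-luciferase fusion protein; higher signal means inhibition of MDM2 E3 ligase activity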
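system = mammalian cells stably expressing self-ubiquitinating, self-degrading MDM2 E3–luciferase fusion | quantity = 2000 cells per well seeded | incubation = 4 h cell settling then 2 h compound exposure, 37 °C | signal = SteadyLite luminescence, 15 min reagent step | benchmarks = plate control and blank wells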
S1P4 agonist cf – human S1P4 agonism, confirmation; shares compounds with S1P4 agonist; S1P4 agonist cell-based reporter assay; activation, % at 4.98 µM; actives 7% (n = 740); AID 1523; in the data active = activation above about 12%;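 note: 0% = vehicle and 100% = full reference agonist response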
S1P1 ag – human S1P1 agonism as S1P4 agonist counter-screen | shares compounds with S1P4 agonist | S1P1 agonist cell-based assay, activation | activation, % at 4.98 µM | actives 4% (n = 740) | AID 1563; in the data active = activation above about 21%;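 note: 0% = vehicle wells and 100% = reference agonist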
Target sequence (P21453 whole entry, looked up): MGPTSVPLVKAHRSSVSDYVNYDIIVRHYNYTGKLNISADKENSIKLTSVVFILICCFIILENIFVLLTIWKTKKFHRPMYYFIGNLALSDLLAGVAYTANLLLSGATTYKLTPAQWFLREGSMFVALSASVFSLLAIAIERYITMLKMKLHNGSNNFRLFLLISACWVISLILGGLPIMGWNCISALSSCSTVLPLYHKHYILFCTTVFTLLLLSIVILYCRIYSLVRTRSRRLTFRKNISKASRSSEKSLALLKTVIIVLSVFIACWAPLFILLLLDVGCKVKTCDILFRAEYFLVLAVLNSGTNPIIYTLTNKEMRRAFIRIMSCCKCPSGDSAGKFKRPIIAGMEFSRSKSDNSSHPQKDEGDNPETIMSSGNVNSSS
An asterisk follows results filed as active; ! = not confirmed by another sample. An excerpt weighted towards active compounds, which were near 0.9% of everything screened.

What do the screens show for `CCOC(=O)c1c(C)oc2ccc(OC(=O)c3cccs3)cc12`?
S1P3 antag: 2; S1P4 agonist: 1; S1P4 antagonist: 14; Calb biofilm kill: 15; MDM2 E3 inh: -1

How did Cc1cc(-c2c(C(=O)N3CCOCC3)c(C)nn2-c2ccccc2)no1 do in these assays?
S1P3 antag: 4; S1P4 agonist: 0; S1P4 antagonist: -3; Calb biofilm kill: 12; MDM2 E3 inh: -15

Results for Cc1ccccc1NC(=S)NC(=O)c1cncc(Br)c1 ?
S1P3 antag: 9; S1P4 agonist: 16*; S1P4 antagonist: -11; Calb biofilm kill: 9; MDM2 E3 inh: 3; S1P4 agonist cf: -1; S1P1 ag: 7

What do the screens show for `S=C(c1cn(CCOc2cccc3ccccc23)c2ccccc12)N1CCCC1`?
S1P3 antag: 4; S1P4 agonist: 29*; S1P4 antagonist: -6; Calb biofilm kill: 15; MDM2 E3 inh: -3; S1P4 agonist cf: -2; S1P1 ag: -1

Results for CSc1ccc(NC(=O)Nc2cccn(Cc3ccccc3)c2=O)cc1 ?
S1P3 antag: 11; S1P4 agonist: 33*; S1P4 antagonist: -24; Calb biofilm kill: 9; MDM2 E3 inh: -13; S1P4 agonist cf: -1; S1P1 ag: 6

Results for Cc1ccc(NCCC(=O)c2cccs2)cc1 ?
S1P3 antag: -17; S1P4 agonist: -1; S1P4 antagonist: 1; Calb biofilm kill: 21; MDM2 E3 inh: 2

What do the screens show for `C[C@H](CO)NC(=O)[C@@H]1C[C@H]1[C@@H](NP(=O)(c1ccccc1)c1ccccc1)c1ccccc1`?
S1P3 antag: -9; S1P4 agonist: 1; S1P4 antagonist: 2; Calb biofilm kill: 14

Results for Cc1ccc(S(=O)(=O)NCCNC(=O)c2ccccc2)cc1 ?
S1P3 antag: -19; S1P4 agonist: -1; S1P4 antagonist: -3; MDM2 E3 inh: -7

Results for CCOc1ccc(-c2nnn(CC(=O)NCc3ccccc3)n2)cc1 ?
S1P3 antag: -16; S1P4 agonist: 19*; S1P4 antagonist: -8; Calb biofilm kill: 10; MDM2 E3 inh: -9; S1P4 agonist cf: -2; S1P1 ag: -6

How did CCCCn1c(Nc2ccccc2)nc2ccccc21 do in these assays?
S1P4 agonist: 0; S1P4 antagonist: 4; MDM2 E3 inh: -13

How did COc1ccc(OCCSc2nc(-c3ccccc3)cc(=O)[nH]2)cc1 do in these assays?
S1P3 antag: -12; S1P4 agonist: 31*; S1P4 antagonist: -4; Calb biofilm kill: 27; MDM2 E3 inh: 1; S1P4 agonist cf: -2; S1P1 ag: -2

What do the screens show for `CCOc1ccc(/C=C(\C#N)C(=O)c2c(C)[nH]c3ccccc23)cc1OC`?
S1P3 antag: -16; S1P4 agonist: 0; S1P4 antagonist: -8; Calb biofilm kill: 16; MDM2 E3 inh: 2

What do the screens show for `O=C(CN1CCCCC1)Nc1scc2c1c(=O)oc1ccccc12`?
S1P3 antag: -1; S1P4 agonist: 0; S1P4 antagonist: -2; Calb biofilm kill: 13; MDM2 E3 inh: -18

What do the screens show for `COc1cccc(C2CN(c3ccc(F)cc3F)N=C2c2cccs2)c1OC` (centres undefined)?
S1P4 agonist: 25*; S1P4 antagonist: -11; Calb biofilm kill: -3; S1P4 agonist cf: 15*; S1P1 ag: 43*

How did Cc1nnc(SCCn2c(N3CCN(C)CC3)nc3c2c(=O)n(C)c(=O)n3C)s1 do in these assays?
S1P3 antag: -1; S1P4 agonist: 45*; S1P4 antagonist: -7; MDM2 E3 inh: -11; S1P4 agonist cf: 0; S1P1 ag: 9

Results for CCc1ccc2nc(Nc3nc(COC)cc(=O)[nH]3)nc(C)c2c1 ?
S1P4 agonist: 2; S1P4 antagonist: -13; MDM2 E3 inh: -2

How did CCCCNC(=O)C1CC(c2cccc([N+](=O)[O-])c2)=NO1 (centres undefined) do in these assays?
S1P4 agonist: 3; S1P4 antagonist: 0; MDM2 E3 inh: -16

Results for COc1cc(C2NC(=O)C(C#N)=C(Nc3cccc(C)c3)S2)ccc1O (centres undefined) ?
S1P3 antag: -8; S1P4 agonist: 22*!; S1P4 antagonist: 12; Calb biofilm kill: 21; MDM2 E3 inh: 3; S1P4 agonist cf: 0; S1P1 ag: 1

What do the screens show for `CS(=O)(=O)N(CCc1ccccc1)CC(=O)N1CCCC1`?
S1P3 antag: 3; S1P4 agonist: 21*; S1P4 antagonist: 2; Calb biofilm kill: 9; MDM2 E3 inh: -12; S1P4 agonist cf: -2; S1P1 ag: -4

How did COc1ccc(N2CC(C(=O)OCC(=O)NCc3ccccc3)CC2=O)cc1 (centres undefined) do in these assays?
S1P4 agonist: 1; S1P4 antagonist: 1; MDM2 E3 inh: -38

Results for Cc1ccc(NC(=O)/C(C#N)=N/Nc2ccc(C(=O)O)cc2)c(C)c1 ?
S1P3 antag: -11; S1P4 agonist: -1; S1P4 antagonist: 14; Calb biofilm kill: 12

What do the screens show for `N#CC1=C(N)Oc2cc(N)ccc2C1C1CCCCC1` (centres undefined)?
S1P3 antag: 32; S1P4 agonist: 14*; S1P4 antagonist: 4; MDM2 E3 inh: -15; S1P4 agonist cf: -1; S1P1 ag: -3

How did O=C(O)c1ccc(N2C(=O)/C(=C/C=C/c3ccccc3)SC2=S)cc1 do in these assays?
S1P3 antag: 1; S1P4 agonist: 15*; S1P4 antagonist: 0; Calb biofilm kill: 4; MDM2 E3 inh: -6; S1P4 agonist cf: -2; S1P1 ag: 0

What do the screens show for `O=c1cc(CSc2nnc(Nc3ccccc3F)s2)nc2sccn12`?
S1P3 antag: 3; S1P4 agonist: 55*; S1P4 antagonist: 0; Calb biofilm kill: 6; MDM2 E3 inh: -1; S1P4 agonist cf: -2; S1P1 ag: -1

What do the screens show for `COc1ccc(C(=O)c2ccc(N(C)C)cc2)c(OC)c1`?
S1P3 antag: 28; S1P4 agonist: 1; S1P4 antagonist: -12; MDM2 E3 inh: -14

Results for CCc1nc(SCC#N)c(C#N)cc1C ?
S1P3 antag: -10; S1P4 agonist: 23*; S1P4 antagonist: -10; Calb biofilm kill: 8; MDM2 E3 inh: -18; S1P4 agonist cf: 1; S1P1 ag: 4

Results for COc1ccc(CCNC(=O)Nc2cccc([N+](=O)[O-])c2)cc1 ?
S1P3 antag: -3; S1P4 agonist: 1; S1P4 antagonist: -7; Calb biofilm kill: 6; MDM2 E3 inh: -4

Results for CCN1/C(=C/c2ccc3ccccc3[n+]2CC)C=Cc2ccccc21 ?
S1P4 agonist: 2; S1P4 antagonist: -23; MDM2 E3 inh: -33

High-throughput results from PubChem.
